In ChEMBL document CHEMBL4130442, “Design, synthesis and structure-activity relationship studies of a focused library of pyrimidine moiety with anti-proliferative and anti-metastasis activities in triple negative breast cancer” (Eur J Med Chem, 2017):

Legend:
Type in all cases: functional, cell-based
[1] = test system: MDA-MB-231; assay: Antiproliferative activity against human MDA-MB-231 cells incubated for 24 hrs by MTT assay; settings: MDA-MB-231, 24 h
Procedure, shortened: (§1)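 MDA-MB-231 cells grown in DMEM with 10% FBS under 5% CO2 were seeded at 5×10^4 cells/ml. After 24 h, a concentration series was added for 24, 48 or 72 h and viability was read by MTT. IC50 is mean ± SD of triplicates.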

[2] = test system: MDA-MB-231; assay: Antiproliferative activity against human MDA-MB-231 cells incubated for 48 hrs by MTT assay; settings: MDA-MB-231, 48 h; procedure, shortened: as §1
[3] = test system: MDA-MB-231; assay: Antiproliferative activity against human MDA-MB-231 cells incubated for 72 hrs by MTT assay; settings: MDA-MB-231, 72 h; procedure, shortened: as §1

IC50 [1] [µM]	Structure (SMILES)	also measured
18.4	O=C(c1cccc(O)c1)N1CCN(c2nccc(Oc3cc(Cl)cc(Cl)c3)n2)CC1	–
2.8	COc1cccc(Nc2cc(N3CCN(C(=O)Nc4ccccc4Cl)CC3)ncn2)c1	–
11.3	COc1cccc(Nc2ccnc(N3CCN(C(=O)c4ccc(Cl)cc4Cl)CC3)n2)c1	–
11	O=C(Nc1ccccc1Cl)N1CCN(c2nccc(Oc3cc(Cl)cc(Cl)c3)n2)CC1	–
46.8	COc1ccc(S(=O)(=O)N2CCN(c3nccc(Oc4cc(Cl)cc(Cl)c4)n3)CC2)cc1	–
11.6	Cc1ccc(NC(=O)N2CCN(c3nccc(Oc4cc(Cl)cc(Cl)c4)n3)CC2)cc1	–
11.8	O=C(c1ccc(Cl)cc1Cl)N1CCN(c2nccc(Oc3cc(Cl)cc(Cl)c3)n2)CC1	–
24.8	O=S(=O)(c1cccnc1)N1CCN(c2nccc(Oc3cc(Cl)cc(Cl)c3)n2)CC1	–
2.45	O=C(Nc1ccc(C(F)(F)F)cc1)N1CCN(c2nccc(NCc3ccccc3)n2)CC1	–
> 50	CC(C)(C)c1ccc(S(=O)(=O)N2CCN(c3nccc(Oc4cc(Cl)cc(Cl)c4)n3)CC2)cc1	–
> 50	Cc1cccc(C(=O)N2CCN(c3nccc(Oc4cc(Cl)cc(Cl)c4)n3)CC2)c1	–
9.79	O=C(c1ccc(Cl)cc1Cl)N1CCN(c2nccc(NCc3ccccc3)n2)CC1	–
7.9	O=C(Nc1cccc(Cl)c1)N1CCN(c2nccc(Oc3cc(Cl)cc(Cl)c3)n2)CC1	–
46.8	O=C(Nc1ccc2ccccc2c1)N1CCN(c2nccc(Oc3cc(Cl)cc(Cl)c3)n2)CC1	–
> 50	O=C(c1ccc2ncccc2c1)N1CCN(c2nccc(Oc3cc(Cl)cc(Cl)c3)n2)CC1	–
55.5	C#Cc1cccc(Nc2ncnc3cc(OCCOC)c(OCCOC)cc23)c1 [ERLOTINIB]	IC50 [2]: 33.5 µM; IC50 [3]: 30.1 µM
24.7	CN1CCN(CC(=O)N2CCN(c3nccc(Oc4cc(Cl)cc(Cl)c4)n3)CC2)CC1	–
1.59	O=C(Nc1ccccc1Cl)N1CCN(c2nccc(NCc3ccccc3)n2)CC1	–
16.4	COc1ccc(NC(=O)N2CCN(c3nccc(Oc4cc(Cl)cc(Cl)c4)n3)CC2)cc1	–
> 50	O=C([C@H]1Cc2ccccc2N1)N1CCN(c2nccc(Oc3cc(Cl)cc(Cl)c3)n2)CC1	–
1.54	O=C(Nc1ccc(C(F)(F)F)cc1)N1CCN(c2nccc(Oc3cc(Cl)cc(Cl)c3)n2)CC1	–

IC50 [1] [µM]	Structure (SMILES)	also measured
> 50	O=S(=O)(c1ccc(F)cc1)N1CCN(c2nccc(Oc3cc(Cl)cc(Cl)c3)n2)CC1	–
35.2	O=C(c1ccc[nH]1)N1CCN(c2nccc(Oc3cc(Cl)cc(Cl)c3)n2)CC1	–
37.6	O=C(CN1CCOCC1)N1CCN(c2nccc(Oc3cc(Cl)cc(Cl)c3)n2)CC1	–
6.74	O=C(Nc1cc(C(F)(F)F)cc(C(F)(F)F)c1)N1CCN(c2nccc(Oc3cc(Cl)cc(Cl)c3)n2)CC1	–
> 50	O=C1CC[C@@H](C(=O)N2CCN(c3nccc(Oc4cc(Cl)cc(Cl)c4)n3)CC2)N1	–
> 50	O=C(c1ccccc1F)N1CCN(c2nccc(Oc3cc(Cl)cc(Cl)c3)n2)CC1	–
7.23	COc1cccc(Nc2cc(N3CCN(C(=O)c4ccc(Cl)cc4Cl)CC3)ncn2)c1	–
> 50	O=S(=O)(c1ccccc1)N1CCN(c2nccc(Oc3cc(Cl)cc(Cl)c3)n2)CC1	–
> 50	CC(C)(C(=O)N1CCN(c2nccc(Oc3cc(Cl)cc(Cl)c3)n2)CC1)c1cc(C(F)(F)F)cc(C(F)(F)F)c1	–
1.24	COc1cccc(Nc2ccnc(N3CCN(C(=O)Nc4ccc(C(F)(F)F)cc4)CC3)n2)c1	–
34.8	Cc1cnc(C(=O)N2CCN(c3nccc(Oc4cc(Cl)cc(Cl)c4)n3)CC2)cn1	–
17.9	O=C(c1cccc(C(F)(F)F)c1)N1CCN(c2nccc(Oc3cc(Cl)cc(Cl)c3)n2)CC1	–
16.8	COc1ccccc1S(=O)(=O)N1CCN(c2nccc(Oc3cc(Cl)cc(Cl)c3)n2)CC1	–
24.8	N#Cc1ccc(S(=O)(=O)N2CCN(c3nccc(Oc4cc(Cl)cc(Cl)c4)n3)CC2)cc1	–
16.7	O=C(c1cc(Cl)ccn1)N1CCN(c2nccc(Oc3cc(Cl)cc(Cl)c3)n2)CC1	–
12.5	O=C(c1ccc(C(F)(F)F)cc1)N1CCN(c2nccc(Oc3cc(Cl)cc(Cl)c3)n2)CC1	–
> 50	CC(=O)Nc1ccc(C(=O)N2CCN(c3nccc(Oc4cc(Cl)cc(Cl)c4)n3)CC2)cc1	–
> 50	O=C(c1ccc2c(c1)OCO2)N1CCN(c2nccc(Oc3cc(Cl)cc(Cl)c3)n2)CC1	–
5.26	COc1cccc(Nc2ccnc(N3CCN(C(=O)Nc4ccccc4Cl)CC3)n2)c1	–
37.8	O=C(c1cccc(Cl)c1)N1CCN(c2nccc(Oc3cc(Cl)cc(Cl)c3)n2)CC1	–
